Screening data (PubChem)
Compounds with a hit are over-represented: about 4.8% of the library has one in this group of screens.
GPR7 antagonist: antagonists of human GPR7 (neuropeptides B/W receptor 1). P48145. GPR7-expressing cells, fluorescence antagonist assay. inhibition, % at 4.4 µM. hit rate 1.1% among 290,000; in the data active = inhibition above about 16%, passing the limit was not always enough;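 also: cells stimulated with the agonist NPW; 0% = agonist with vehicle and 100% = vehicle without agonist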
Target sequence (P48145 whole entry, looked up): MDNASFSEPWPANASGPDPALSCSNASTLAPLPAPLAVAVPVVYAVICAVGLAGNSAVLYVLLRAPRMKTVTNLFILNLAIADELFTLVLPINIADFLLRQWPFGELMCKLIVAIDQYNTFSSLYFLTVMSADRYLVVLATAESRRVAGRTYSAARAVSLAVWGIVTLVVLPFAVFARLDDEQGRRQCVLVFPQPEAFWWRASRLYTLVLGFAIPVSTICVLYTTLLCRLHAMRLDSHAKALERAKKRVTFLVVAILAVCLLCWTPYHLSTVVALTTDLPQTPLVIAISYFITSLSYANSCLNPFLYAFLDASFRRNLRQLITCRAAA
HSF1 inhib: HSF1 inhibition; activity change, negative = inhibition, % at 7.5 µM (by protocol); AID 2098; hit rate 0.77% among 300,000; NIH3T3-HGL HSE-luciferase, MG132-induced, luminescence 8 h; hits give low values;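 active = more than half of replicate wells show activity change below -50%, luminescence cut by over half; inconclusive = some wells, but at most half, below -50%; inactive = no replicate well below -50%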;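 also: luciferase reports HSF-1 transcriptional activity via heat shock element; 0% = median of DMSO wells and -100% = zero luminescence signal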
T cruzi inh: blocks replication of Trypanosoma cruzi; hit rate 1.4% among 300,000; inhibition, % (concentration not given with the values); T. cruzi beta-gal in NIH3T3, luminescence, 90 h;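 active = mean inhibition across valid replicates above about 55%, limit read from the data; inconclusive = mean below that limit but half or more replicates reach it; inactive = mean below it, under half of replicates reach it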;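 also: signal also drops with host cell toxicity which is not excluded here; 0% = plate median of DMSO wells and 100% = zero luminescence signal; higher percent means less beta-gal luminescence so fewer parasites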
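Test system: β-gal T. cruzi (Tulahuen C4) inside NIH/3T3 cells / Quantity: 5,000 cells/well / Measured by: luminescence from GalScreen with 0.05% NP40, read after 60 min / Medium: DMEM plus 2% FBS / Measure: parasite load inhibition, % / Reagent: Tulahuen C4 trypomastigotes, 5000/well / Schedule: co-culture of at least 90 h after 3 h attachment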
HSF1 activator: increases HSF-1 driven luciferase reporter signal | NIH3T3-HGL HSF-1 luciferase reporter, MG132, 8 h; 100% = twice DMSO control signal | activation, % at 9 µM | hit rate 1.7% among 300,000 | AID 504408;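 active = mean replicate activation of at least 50% with a set share of replicates each reaching 50%; inconclusive = only one of those two conditions met; inactive = mean below 50% and too few replicates reaching it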;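 also: 0% = median of the neutral control wells and 100% = twice that signal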
697 NFkB inh: lowers PMA/ionomycin-induced NF-kB signal in 697 B cells; hit rate 0.33% among 330,000; 697 B-cell NF-kB luciferase reporter, 16 h; inhibition, % at 4 µM; AID 435022; in the data active = inhibition above about 35%
Jurkat NFkB inh: lowers PMA/ionomycin-induced NF-kB signal in Jurkat cells; hit rate 0.53% among 330,000; inhibition, % at 4 µM; PMA/ionomycin-induced NF-kB luciferase reporter, luminescence; AID 435003; in the data active = inhibition above about 50%
GPR7 antag conf: confirmation of human GPR7 antagonists | inhibition, % at 4.4 µM | hit rate 52% among 2,400 | shares compounds with GPR7 antagonist | GPR7-expressing cells, calcium fluorescence antagonist mode | AID 1952; in the data active = inhibition above about 24%;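 also: stimulated with the GPR7 agonist NPW; 0% = agonist plus vehicle and 100% = vehicle alone without agonist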
MCHR1 antag: antagonizes human MCHR1, a GPR7 antagonist counter-screen. AID 2148. MCHR1-expressing cells, fluorescence antagonist assay. shares compounds with GPR7 antagonist. hit rate 62% among 2,400. inhibition, % at 4.4 µM; in the data active = inhibition above about 22%;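 also: 0% = vehicle with agonist and 100% = vehicle without agonist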
Jurkat NFkB conf: inhibitors of the PMA/ionomycin-induced NF-kB reporter in Jurkat cells, retest; shares compounds with Jurkat NFkB inh; Jurkat NF-kB luciferase, 16 h; inhibition, % at 4 µM; hit rate 27% among 2,700; AID 435020;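 active = inhibition reaching about 45% at 4 µM in either replicate, limit read from the data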;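 also: plate controls were PMA/ionomycin stimulated DMSO wells for no effect and unstimulated DMSO wells for full effect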
The depositor's hits bear a star; ? = inconclusive; / = no result given.

SMILES	GPR7 antagonist	HSF1 inhib	T cruzi inh	HSF1 activator	697 NFkB inh	Jurkat NFkB inh	GPR7 antag conf	MCHR1 antag	others
O=c1[nH]c(=O)n(-c2ccccc2)c(O)c1N=Nc1ccc(Br)cc1	-2	20	-26	24	16	-1	/	/
N#CCCn1cc(C(=O)Nc2ccc([N+](=O)[O-])cc2)c(-c2ccc3c(c2)OCCO3)n1	25*	4	-1	-3	-15	-14	1	13
CCCCOc1ccc(CCN)cc1Cl	29*	8	5	7	-5	-19	26*	30*
CCN(CC)c1ccc(/C=C/[N+](=O)[O-])cc1	22*	34	-6	?	15	1	55*	84*
NC(=O)CS(=O)C(c1ccccc1)c1ccccc1 (stereo unspecified)	-11	/	/	/	/	/	/	/
COc1cc([C@@H]2c3cc4c(cc3[C@@H](OC)[C@H]3COC(=O)[C@H]23)OCO4)cc(OC)c1O	/	12	-34	26	-68	57*	/	/	Jurkat NFkB conf=47*
O=c1[nH]c(=O)n(C2CCCCCC2)c(O)c1C=NC1CCN(Cc2ccccc2)CC1	-10	-4	65*	-17	-16	12	/	/
COc1cccc(O)c1CN1CCCC(C(=O)c2ccccc2SC)C1 (stereo unspecified)	8	-7	15	-5	-5	9	/	/
CC(=O)OC(C)(C)/C=C/C(=O)[C@](C)(O)[C@H]1[C@H](O)C[C@@]2(C)[C@@H]3CC=C4[C@H](C[C@H](O)C(=O)C4(C)C)[C@]3(C)C(=O)C[C@]12C	-4	/	/	/	/	/	/	/
CN(C)C1(CNC(=O)Nc2ccc(Cl)c(Cl)c2)CCCCC1	30*	1	41	13	1	22	43*	47*
COC(=O)C(Cc1ccc(N(CCCl)CCCl)cc1)N=Cc1ccccc1O (stereo unspecified)	18	3	44	33	-107	51*	/	/	Jurkat NFkB conf=46
COc1ccc(-c2cc(=Nc3ccccc3)c3cc(C)ccc3o2)cc1	-6	18	41	66*	-188	-155	/	/	Jurkat NFkB conf=-140
CCOc1cccc(CNCCc2c(C)[nH]c3ccc(OC(F)(F)F)cc23)c1O	53*	-1	25	5	-25	66*	84*	95*	Jurkat NFkB conf=25
CCOC(=O)Cn1cc([N+](=O)[O-])nc1[N+](=O)[O-]	-5	2	14	4	7	2	/	/
C/C(=N\N1CCCCCC1)c1c(O)n(C2CCCCC2)c(=O)[nH]c1=O	-23	0	2	6	-13	-20	/	/
C/C=C1\CN2[C@H]3C[C@@]45c6ccccc6N(C)[C@H]4[C@@H]2CC1C3[C@H]5O (stereo partly specified)	/	-6	-11	2	-7	3	/	/
CC(=O)OC(C)(C)/C=C/C(=O)C(C)(O)C1[C@H](O)C[C@@]2(C)C3CC=C4C(CC[C@@H](O)C4(C)C)[C@]3(CO)C(=O)C[C@]12C (stereo partly specified)	5	-52*	56*	-61	-11	81*	/	/	Jurkat NFkB conf=25
Cc1cc(C=C(C#N)C#N)ccc1N1CCCC1	-4	5	-15	17	0	8	/	/
CCOc1cc(C2NCc3ccccc3-n3cccc32)ccc1OC (stereo unspecified)	5	-2	17	4	4	-8	/	/
CCOC(=O)C1CCCN(c2ccc([N+](=O)[O-])c3nonc23)C1 (stereo unspecified)	45*	5	0	11	/	/	42*	68*
CCN1/C(=C\C=C\C2=[N+](CC)c3ccccc3C2(C)C)C(C)(C)c2ccccc21	98*	1	55*	-15	-37	100*	103*	106*	Jurkat NFkB conf=80*
Cc1[nH]c2ccc(OC(F)(F)F)cc2c1CCNCc1ccc(Cl)cc1	36	-6	40	5	6	19	/	/
CCOc1ccc(-c2cc(C)[n+](CCc3ccc(OC)c(OC)c3)c(-c3ccc(OCC)cc3)c2)cc1	54*	-1	52	2	-14	26	66*	61*
COc1ccc(OCC(=O)N2CCN(Cc3ccc(SC)cc3)CC2)cc1	1	-3	30	-4	-32	5	/	/
COC(=O)C(O)(c1ccc(NC(=S)NC(=O)c2ccc(Cl)cc2Cl)c(C)c1)C(F)(F)F (stereo unspecified)	8	5	1	-8	-23	0	/	/
SMILES	GPR7 antagonist	HSF1 inhib	T cruzi inh	HSF1 activator	697 NFkB inh	Jurkat NFkB inh	GPR7 antag conf	MCHR1 antag	others
CCNC(=O)NNC(=O)C1CC(c2cccnc2)=NO1 (stereo unspecified)	-5	7	-9	39	12	10	/	/
COc1ccc(-c2cc(=NCCC(=O)O)c3cc(C)ccc3o2)cc1	1	20	-4	39	/	/	/	/
CN1C(=O)C(=Cc2ccccc2OS(=O)(=O)c2ccccc2)C(=O)N(C)C1=O	-11	-7	-16	-3	-26	-13	/	/
CCC(=Nc1cccc(C(F)(F)F)c1)c1c(O)n(C)c(=O)n(C)c1=O	-6	2	-4	-4	0	6	/	/
CN(CC(=O)Nc1ccccc1-c1ccccc1)C1CCCCC1	-24	12	15	17	-4	-10	/	/
CCOC(=O)C(O)(c1ccc(NC(=S)NC(=O)c2ccc(Cl)cc2Cl)cc1)C(F)(F)F (stereo unspecified)	60*	-10	25	-14	-47	10	86*	93*
COCCOC(=O)C1=C(N)Oc2c(c(=O)oc3ccccc23)[C@@]12C(=O)Nc1ccccc12	/	-4	-15	2	-3	0	/	/
CC(O)C1C=CC=CC(=O)OC2CC3OC4C5OC5(C)CCC4(COC(=O)C4OC4(C)C(O)CO1)C2(C)C31CO1 (stereo unspecified)	/	91*	/	91*	/	/	/	/
CC(=O)c1cn(CC(=O)NCCc2c[nH]c3ccccc23)c2ccccc12	25*	-2	-32	6	-51	0	3	51*
COc1cc2c(cc1OC)-c1c3c(cc4c1[C@@H](C2)N(C)CC4)OCO3	-8	0	29	6	-139	60*	/	/	Jurkat NFkB conf=31
c1cc2c(cc1NC1=NCCO1)CCCC2	/	2	/	2	/	/	/	/
CC(C)(C)NC(=S)N1CCn2cccc2C1c1cccnc1 (stereo unspecified)	0	-2	-8	-1	15	1	/	/
COC(=O)C1C(O)C(C)C(O)C(C)/C=C\C=C(/C)C(=O)Nc2c(C)c(OC(C)=O)c3c(c2O)C(=O)C(C)=C2OCOC(=C23)/C(C)=C/C(C)(O)C(O)C(C)C1O (stereo unspecified)	-10	-2	-15	13	-1	3	/	/
CNC(C)Cc1ccccc1Sc1ccc(O)cc1 (stereo unspecified)	30*	-5	-1	-15	8	-2	30*	30*
CC[n+]1c(/C=C/C=C/c2ccc(N(C)C)cc2)sc2ccccc21	4	-4	52	-27	-35	70*	/	/	Jurkat NFkB conf=20
